High-throughput results from PubChem.
IMP-1 inh: blocks Pseudomonas aeruginosa IMP-1 metallo-beta-lactamase; AID 1556; 290,000 tested, 0.45% active; purified IMP-1, nitrocefin hydrolysis, epi-absorbance fluorescence; inhibition, % at 5.6 µM;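 active = inhibition above the mean plus 3 SD of all compounds in the same screening run, cut at about 4.5% in these data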;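 also: 0% = IMP-1 with DMSO and 100% = DMSO wells lacking enzyme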
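Test system: recombinant IMP-1 enzyme, purified / Medium: HEPES buffer pH 7.1 with ZnSO4 and Brij 35 / Doses: single dose, 5.6 µM / Times: 25 °C, 15 min preincubation, 25 min reaction / Detection: Epi-absorbance via hydrolysed-nitrocefin quenching of white-plate fluorescence, 480/530 nm, EDTA stop / Evaluation: percent inhibition from optical density relative to buffer-blank wells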
VIM-2 inh: blocks Pseudomonas aeruginosa VIM-2 metallo-beta-lactamase | inhibition, % at 5.6 µM | 290,000 tested, 0.89% active | purified VIM-2, nitrocefin hydrolysis, epi-absorbance fluorescence;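 active = inhibition above the mean of all tested compounds plus 3 SD, cutoff set per screening run, cut at about 7.5% in these data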;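 also: red hydrolysis product quenches plate fluorescence so inhibitors raise well fluorescence; 0% = enzyme with DMSO and 100% = DMSO without enzyme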
dFosB activator: activators of mouse delta FosB homodimer; 340,000 tested, 0.99% active; activation, % at 25 µM; purified delta FosB, TAMRA-CDK5 oligo fluorescence polarization; percent of positive-control signal above neutral wells; P13346;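 active = mean activation above about 17%, with every replicate also reaching it, limit read from the data, passing the limit was not always enough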
m5-HT2A agonist: mouse HTR2A agonism via beta-arrestin recruitment. P35363. CHO-K1 mHTR2A beta-arrestin complementation, luminescence; percent of 30 µM serotonin response. activation, % at 7.6 µM. 360,000 tested, 0.66% active. AID 624169;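 active = activation above a run cutoff, the mean activation of all tested compounds plus 3 SD, cut at about 14% in these data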;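 also: 0% = plate median of compound wells and 100% = 30 µM serotonin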
Target sequence (P35363 whole entry, looked up): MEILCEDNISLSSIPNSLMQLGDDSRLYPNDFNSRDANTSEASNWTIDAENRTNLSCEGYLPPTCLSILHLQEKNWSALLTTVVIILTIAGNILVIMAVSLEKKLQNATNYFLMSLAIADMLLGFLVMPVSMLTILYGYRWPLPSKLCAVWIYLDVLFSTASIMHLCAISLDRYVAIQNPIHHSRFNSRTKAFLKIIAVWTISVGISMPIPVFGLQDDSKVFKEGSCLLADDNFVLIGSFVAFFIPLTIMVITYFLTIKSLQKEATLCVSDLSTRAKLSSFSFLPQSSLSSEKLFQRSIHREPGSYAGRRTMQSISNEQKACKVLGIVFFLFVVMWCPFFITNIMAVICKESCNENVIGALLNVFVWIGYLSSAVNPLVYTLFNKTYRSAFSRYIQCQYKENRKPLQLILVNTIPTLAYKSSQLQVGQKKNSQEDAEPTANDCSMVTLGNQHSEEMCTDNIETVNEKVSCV
MOR ag counter: counter-screen for mouse HTR2A agonists: human mu opioid receptor agonists; 2,300 tested, 5.3% active; shares compounds with m5-HT2A agonist; U2OS OPRM1 beta-arrestin PathHunter, luminescence; DMSO 0%, DAMGO 9.3 µM 100%; activation, % at 9.3 µM; AID 624380;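 active = mean activation above the mean of DMSO-only wells plus 3 SD, cut at about 0.5% in these data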
m5-HT2A ag conf: confirmation of mouse HTR2A serotonin receptor agonists; 2,300 tested, 19% active; shares compounds with m5-HT2A agonist; activation, % at 7.6 µM; CHO-K1 PathHunter beta-arrestin recruitment, luminescence; DMSO 0%, 30 µM serotonin 100%;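 active = mean activation across triplicates above the hit threshold derived in the original primary screen, cut at about 15% in these data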
Starred values were filed as active, the others as inactive; x = not tested or not shown. Shown are actives, neighbours in structure and some others; about 2.5% of the full set was active somewhere.

SMILES	IMP-1 inh	VIM-2 inh	dFosB activator	m5-HT2A agonist	MOR ag counter	m5-HT2A ag conf
CCN(C[C@H]1N[C@@](CC)(C(=O)OC)[C@H]2C(=O)N(Cc3ccccc3)C(=O)[C@@H]12)C(=O)C1CCCCC1	x	x	-4.0	1.9	x	x
Cc1ccc(CNCC(O)(c2ccccc2)c2ccccc2)cc1	-1.9	0.2	-11.3	19.7*	0.1	-3.7
O=c1c(Cc2ccc(Cl)cc2)c(O)ccn1Cc1ccccc1	-1.9	-1.9	-7.4	1.2	x	x
CCc1ccc(CN2CCN(C(=O)c3ccco3)CC2)cc1	-3.2	-4.6	-3.0	15.0*	-0.5	123.2*
CCOC(=O)N1CCN(C/C(Cl)=C/c2ccccc2)CC1	-0.7	-1.7	2.9	-3.6	x	x
COc1ccccc1C(=O)NCCN1CCN(c2ccccc2)CC1	-1.9	-1.0	-5.6	14.5*	-0.6	69.5*
CC(=O)c1ccc(N2CCN(C(=O)C3CCN(S(=O)(=O)c4ccc5c(c4)CC(C)N5C(C)=O)CC3)CC2)cc1 (stereo not drawn)	-1.6	0.1	-3.8	15.9*	-0.4	1.5
COc1ccccc1NC(=O)c1ccc(-c2ccc(Br)cc2)o1	4.0	-1.5	-11.1	30.8*	-0.1	-2.9
CCc1nn(CC(=O)N2CCC(C)CC2)c(=O)c2cccn12	-1.7	-2.9	-0.6	-2.8	x	x
Fc1ccc(F)c(CN2CCN(c3ncccn3)CC2)c1	-2.3	0.2	-8.1	43.8*	-0.8	100.6*
COc1ccc(C)cc1NC(=O)c1ccc(CN2CCN(c3ccccc3)CC2)cc1	-2.8	-3.0	1.2	35.8*	-0.4	60.9*
Cc1nn(CC(=O)NCC(C)c2ccccc2)c(=O)c2cc3occc3n12 (stereo not drawn)	-2.0	-2.4	-2.1	2.1	x	x
O=C(COc1ccc2c(-c3ccccc3)cc(=O)oc2c1)NCC(O)c1ccccc1 (stereo not drawn)	-1.2	-0.5	5.9	1.9	x	x
c1ccc(COc2cccc(CNCc3cccnc3)c2)cc1	-1.3	-1.6	-2.4	-2.1	x	x
COc1ccc(C(=O)C2CCCN(C(=O)Cc3c(C)noc3C)C2)cc1OC (stereo not drawn)	-2.7	-1.3	-3.4	6.2	x	x
C[C@H]1CCCCO[C@H](CN(C)Cc2ccccc2)[C@@H](C)CN([C@@H](C)CO)C(=O)c2cc(NC(=O)CCC(F)(F)F)ccc2O1	x	x	x	23.4*	-0.6	-0.2
COc1ccc2oc(C(=O)N3CCN(C(=O)c4ccco4)CC3)c(C)c2c1	x	x	-5.8	14.5*	-0.5	-2.0
O=C(CCNS(=O)(=O)c1cccc(C(F)(F)F)c1)NCc1ccco1	x	x	-1.0	0.6	x	x
COc1ccc(/C(C)=N/NC(=O)Cc2ccc(Cl)cc2)cc1	2.7	0.5	2.8	0.7	x	x
O=C(CCc1cn2ccccc2n1)NC1CCCc2c1cnn2-c1ccccc1F (stereo not drawn)	-2.3	-2.2	-6.7	-2.6	x	x
CCCCNC(=O)c1nc(-c2cc3ccccc3[nH]2)oc1-c1cccc(C(F)(F)F)c1	x	x	x	16.2*	0.7*	11.6
BrC(=C\c1ccccc1)/C=N/N1CCN(Cc2ccccc2)CC1	-1.7	0.8	-8.9	19.7*	-0.7	-2.9
CCOc1cc(N2CCOCC2)c(OCC)cc1NC(=O)CN1C(=O)NC(CC)(c2ccc(F)cc2)C1=O (stereo not drawn)	x	x	-4.5	15.2*	-0.6	1.4
COCCn1cnnc1SCC(=O)Nc1sc2c(c1C#N)CCC2	x	x	-5.4	17.3*	-0.6	-0.2
COc1cc(Nc2c3c(nc4ccccc24)CCC3)cc(OC)c1OC	-1.8	1.5	-7.9	-6.2	x	x
SMILES	IMP-1 inh	VIM-2 inh	dFosB activator	m5-HT2A agonist	MOR ag counter	m5-HT2A ag conf
COc1cc(C2N(c3cccc(Cl)c3)C(=O)C3CCCN32)cc(OC)c1OC (stereo not drawn)	-2.5	-1.4	-2.7	21.2*	-0.6	0.5
Cc1cccn2c(=O)c3cc(C(=O)NCC4CCCO4)c(=N)n(CC4CCCO4)c3nc12 (stereo not drawn)	-2.2	1.0	-3.5	4.1	x	x
COc1ccc(OC)c(-c2cc(C(=O)N3CCN(c4ccccc4)CC3)no2)c1	-2.2	-0.9	-7.0	27.4*	-0.5	-5.3
O=C(Nc1ccc(Cl)c(S(=O)(=O)Nc2ccccc2Cl)c1)c1cccs1	-2.0	-3.1	-2.8	10.2	x	x
CCCCC(=O)Nc1nc(C)c(-c2csc(Nc3cc(OC)ccc3OC)n2)s1	-2.1	-3.1	7.5	2.7	x	x
CCC(=O)N1CCN(c2ccc(NC(=S)NC(=O)c3cc4ccccc4o3)cc2)CC1	0.4	0.3	1.8	-0.8	x	x
